From ChEMBL document CHEMBL1156816, “Antiangiogenic effect of dual/selective alpha(5)beta(1)/alpha(v)beta(3) integrin antagonists designed on partially modified retro-inverso cyclotetrapeptide mimetics” (J Med Chem, 2010)
The source made the active and inactive calls. The calls are words filed in the database; no cut-off is given here. Non-standard residues stand in square brackets, D forms with d. Residues, ends and D or L forms follow the SMILES beside them.

Experiments:
HUVEC [1] = assay: Antiangiogenic activity in HUVEC on Matrigel assessed as reduction of bFGF-induced tube branches measured per square mm at 10 uM after 16 hrs by microscopic analysis; format: functional
Method in brief: (§1)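 HUVEC (passages 2-7, cultured in EGM) seeded at 5000 cells/well on Matrigel-precoated wells with test compound, with or without bFGF 30 ng/mL. Vehicle up to 1% DMSO in medium. Incubated 16 h at 37 °C. Capillary-like tubes examined by microscopy with camera and counted as tubes per square millimeter. Quadruplicate, repeated three times; mean ± SEM; Newman-Keuls test after ANOVA.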

HUVEC [2] = assay: Cytotoxicity against HUVEC assessed as change in cell morphology at 1 uM after 16 hrs by flow cytometry using Annexin V/propidium staining; format: cell-based; settings: human
Method in brief: (§2)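 HUVEC exposed 16 h to 1 or 10 μM cyclopeptide; morphology examined. For flow cytometry, cells were detached and fixed 15 min in 1% paraformaldehyde, then PBS-washed. They were resuspended in 10 mM Hepes/NaOH pH 7.4, 140 mM NaCl, 5 mM CaCl₂ with Annexin-V-Fluos and propidium iodide, kept 15 min at room temperature in the dark, then analyzed for intact, apoptotic and necrotic cells.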

HUVEC [3] = assay: Cytotoxicity against HUVEC assessed as change in cell morphology at 10 uM after 16 hrs by flow cytometry using Annexin V/propidium staining; format: cell-based; settings: human; method in brief: as §2
HUVEC [4] = assay: Cytotoxicity against HUVEC assessed as increase in level of necrotic cells at 1 uM after 16 hrs by flow cytometry using Annexin V/propidium staining; format: cell-based; settings: human; method in brief: as §2
HUVEC [5] = assay: Cytotoxicity against HUVEC assessed as increase in level of necrotic cells at 10 uM after 16 hrs by flow cytometry using Annexin V/propidium staining; format: cell-based; settings: human; method in brief: as §2
Integrin alpha-V/beta-3 [6] = target: T1, Integrin alpha-V/beta-3 (Homo sapiens, UniProt P05106+P06756); assay: Inhibition of alphavbeta3 integrin-mediated cell adhesion in human SK-MEL-24 cells on fibronectin coated plate after 30 mins; format: cell-based
Integrin alpha-V/beta-3 [7] = target: T1, Integrin alpha-V/beta-3; assay: Inhibition of alphavbeta3 integrin-mediated cell adhesion in HUVEC on vitronectin coated plate after 30 mins
Integrin alpha-5/beta-1 = Integrin alpha-5/beta-1 (Homo sapiens, UniProt P05556+P08648); assay: Inhibition of alpha5beta1 integrin-mediated cell adhesion in human K562 cells on fibronectin coated plate after 30 mins; format: cell-based
Method in brief: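 Wells coated overnight at 4 °C with fibronectin or vitronectin (10 μg/mL). Cells were preincubated 30 min at room temperature with compound (≤1% DMSO), then plated at 50000/well and left 1 h at room temperature. After PBS wash, adherent cells were quantified by hexosaminidase substrate read at 405 nm against a calibration curve. Quadruplicate, ≥3 repeats; IC50 calculated.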

HUVEC [8] = assay: Antiangiogenic activity in HUVEC on Matrigel assessed as inhibition of bFGF-induced tube formation at 1 uM after 16 hrs; format: functional, cell-based; settings: Homo sapiens; method in brief: as §1
HUVEC [9] = assay: Inhibition of bFGF-induced angiogenesis in HUVEC on Matrigel assessed as endothelial morphogenesis at 1 uM after 16 hrs by microscopic analysis; format: functional, cell-based; settings: Homo sapiens; method in brief: as §1
HUVEC [10] = assay: Inhibition of bFGF-induced angiogenesis in HUVEC on Matrigel assessed as number of tube branches at 100 to 500 nM after 16 hrs by microscopic analysis; format: functional, cell-based; settings: Homo sapiens; method in brief: as §1
HUVEC [11] = assay: Inhibition of bFGF-induced angiogenesis in HUVEC cells on Matrigel assessed as number of tube branches at 10 nM after 16 hrs by microscopic analysis; format: functional, cell-based; settings: Homo sapiens; method in brief: as §1
[12] = in the assay text read “at 1 uM” for “at 10 uM”

T1 sequence (P05106 27-788 limits assumed): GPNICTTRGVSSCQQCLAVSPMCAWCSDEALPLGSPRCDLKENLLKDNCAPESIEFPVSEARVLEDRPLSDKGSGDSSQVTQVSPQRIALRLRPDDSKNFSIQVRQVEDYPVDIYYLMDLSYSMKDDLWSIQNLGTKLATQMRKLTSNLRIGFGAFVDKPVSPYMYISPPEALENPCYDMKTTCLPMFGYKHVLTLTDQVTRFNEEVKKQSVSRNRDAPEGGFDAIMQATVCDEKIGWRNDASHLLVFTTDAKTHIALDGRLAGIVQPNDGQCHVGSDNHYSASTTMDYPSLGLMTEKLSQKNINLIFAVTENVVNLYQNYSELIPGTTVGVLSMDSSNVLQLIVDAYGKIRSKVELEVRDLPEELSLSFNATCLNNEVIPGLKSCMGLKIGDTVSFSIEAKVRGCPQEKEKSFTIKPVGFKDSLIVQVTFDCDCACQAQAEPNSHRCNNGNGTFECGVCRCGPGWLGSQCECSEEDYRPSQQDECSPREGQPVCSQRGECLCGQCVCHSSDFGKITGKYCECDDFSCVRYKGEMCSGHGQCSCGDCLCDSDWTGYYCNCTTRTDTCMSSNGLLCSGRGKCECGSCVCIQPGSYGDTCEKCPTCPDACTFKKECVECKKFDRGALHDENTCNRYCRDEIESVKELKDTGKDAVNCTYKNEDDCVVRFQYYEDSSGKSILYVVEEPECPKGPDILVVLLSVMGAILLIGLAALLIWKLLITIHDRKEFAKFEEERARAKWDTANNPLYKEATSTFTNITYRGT
T1 sequence (P06756 31-889 limits assumed): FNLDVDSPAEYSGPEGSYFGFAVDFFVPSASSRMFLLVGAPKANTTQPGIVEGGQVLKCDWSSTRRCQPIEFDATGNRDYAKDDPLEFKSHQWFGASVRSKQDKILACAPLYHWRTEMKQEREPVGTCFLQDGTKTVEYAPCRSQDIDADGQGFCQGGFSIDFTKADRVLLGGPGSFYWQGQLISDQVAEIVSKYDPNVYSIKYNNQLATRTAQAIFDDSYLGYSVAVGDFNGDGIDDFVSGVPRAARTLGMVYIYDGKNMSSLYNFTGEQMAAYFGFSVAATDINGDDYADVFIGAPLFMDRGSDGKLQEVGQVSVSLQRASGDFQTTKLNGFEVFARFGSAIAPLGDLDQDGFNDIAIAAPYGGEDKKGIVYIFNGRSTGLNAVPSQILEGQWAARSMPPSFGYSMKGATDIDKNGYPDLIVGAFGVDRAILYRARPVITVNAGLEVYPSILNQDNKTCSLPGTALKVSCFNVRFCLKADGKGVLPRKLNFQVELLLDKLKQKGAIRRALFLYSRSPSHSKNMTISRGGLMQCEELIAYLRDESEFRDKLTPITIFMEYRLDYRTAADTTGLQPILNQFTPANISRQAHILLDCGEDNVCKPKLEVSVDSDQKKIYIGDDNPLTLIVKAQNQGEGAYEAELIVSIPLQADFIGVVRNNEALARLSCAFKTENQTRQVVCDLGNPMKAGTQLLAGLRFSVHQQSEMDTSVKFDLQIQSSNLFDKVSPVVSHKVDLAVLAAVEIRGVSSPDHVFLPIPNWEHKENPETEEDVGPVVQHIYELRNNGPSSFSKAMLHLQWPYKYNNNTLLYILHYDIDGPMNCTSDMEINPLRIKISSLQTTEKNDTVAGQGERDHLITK
T1 sequence (P06756 891-1048 limits assumed): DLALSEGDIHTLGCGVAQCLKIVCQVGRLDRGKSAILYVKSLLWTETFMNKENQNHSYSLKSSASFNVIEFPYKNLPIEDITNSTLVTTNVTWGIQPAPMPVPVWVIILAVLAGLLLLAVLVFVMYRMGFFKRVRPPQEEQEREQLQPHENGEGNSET
Chain of Integrin alpha-5/beta-1 (P05556 21-798 limits assumed): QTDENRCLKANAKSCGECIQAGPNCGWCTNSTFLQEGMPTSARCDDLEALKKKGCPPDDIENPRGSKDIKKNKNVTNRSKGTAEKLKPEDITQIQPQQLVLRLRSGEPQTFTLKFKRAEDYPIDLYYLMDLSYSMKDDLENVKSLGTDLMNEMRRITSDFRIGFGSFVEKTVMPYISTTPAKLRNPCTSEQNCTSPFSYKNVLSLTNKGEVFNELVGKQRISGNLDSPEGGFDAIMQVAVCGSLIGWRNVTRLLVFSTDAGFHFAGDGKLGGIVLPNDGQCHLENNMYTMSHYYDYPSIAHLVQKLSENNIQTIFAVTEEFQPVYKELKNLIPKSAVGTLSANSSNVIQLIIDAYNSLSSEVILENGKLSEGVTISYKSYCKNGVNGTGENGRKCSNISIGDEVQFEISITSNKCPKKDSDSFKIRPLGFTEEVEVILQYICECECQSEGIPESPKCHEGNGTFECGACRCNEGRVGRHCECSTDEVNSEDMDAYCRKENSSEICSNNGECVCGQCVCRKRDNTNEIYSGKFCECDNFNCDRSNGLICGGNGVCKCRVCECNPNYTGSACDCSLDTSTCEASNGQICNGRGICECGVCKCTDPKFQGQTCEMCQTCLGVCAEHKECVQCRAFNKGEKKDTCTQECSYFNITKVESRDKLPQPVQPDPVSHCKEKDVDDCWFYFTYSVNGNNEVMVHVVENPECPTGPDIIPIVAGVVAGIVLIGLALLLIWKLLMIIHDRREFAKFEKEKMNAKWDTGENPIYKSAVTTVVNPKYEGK
Chain of Integrin alpha-5/beta-1 (P08648 42-894 limits assumed): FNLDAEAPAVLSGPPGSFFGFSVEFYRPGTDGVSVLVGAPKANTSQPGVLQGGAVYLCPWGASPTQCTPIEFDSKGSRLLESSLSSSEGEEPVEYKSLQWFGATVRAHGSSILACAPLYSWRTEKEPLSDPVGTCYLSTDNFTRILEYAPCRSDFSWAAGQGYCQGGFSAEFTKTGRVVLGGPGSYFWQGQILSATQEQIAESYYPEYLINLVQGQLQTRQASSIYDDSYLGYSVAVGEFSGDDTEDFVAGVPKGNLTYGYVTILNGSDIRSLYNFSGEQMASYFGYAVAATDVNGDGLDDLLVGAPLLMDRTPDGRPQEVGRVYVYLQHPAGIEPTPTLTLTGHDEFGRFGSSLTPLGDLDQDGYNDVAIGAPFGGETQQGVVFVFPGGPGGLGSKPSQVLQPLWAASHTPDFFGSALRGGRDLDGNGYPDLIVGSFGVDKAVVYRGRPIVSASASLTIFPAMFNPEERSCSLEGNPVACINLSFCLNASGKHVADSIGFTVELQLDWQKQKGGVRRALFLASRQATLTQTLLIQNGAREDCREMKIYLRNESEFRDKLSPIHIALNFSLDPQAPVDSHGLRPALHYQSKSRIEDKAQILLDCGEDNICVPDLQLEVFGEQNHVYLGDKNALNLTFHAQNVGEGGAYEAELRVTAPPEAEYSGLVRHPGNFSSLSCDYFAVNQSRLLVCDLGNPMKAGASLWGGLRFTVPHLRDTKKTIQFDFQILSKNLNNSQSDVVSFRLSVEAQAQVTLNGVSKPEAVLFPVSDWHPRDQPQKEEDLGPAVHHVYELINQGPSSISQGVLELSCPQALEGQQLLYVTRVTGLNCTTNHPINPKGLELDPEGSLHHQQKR
Chain of Integrin alpha-5/beta-1 (P08648 895-1049 limits assumed): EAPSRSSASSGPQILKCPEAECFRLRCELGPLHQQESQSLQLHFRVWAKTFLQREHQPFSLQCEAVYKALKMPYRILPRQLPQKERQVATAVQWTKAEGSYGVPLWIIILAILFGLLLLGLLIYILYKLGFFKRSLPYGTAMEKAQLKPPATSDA

| Compound | Activity (HUVEC [1]; Homo sapiens) | Activity (HUVEC [2]) | Activity (HUVEC [3]) | Activity (HUVEC [4]) | Activity (HUVEC [5]) | IC50 (Integrin alpha-V/beta-3 [6]) [µM] | IC50 (Integrin alpha-V/beta-3 [7]) [µM] | IC50 (Integrin alpha-5/beta-1) [µM] | Activity (HUVEC [8]) | Activity (HUVEC [1]; [12]) | Activity (HUVEC [9]) | Activity (HUVEC [10]) | Activity (HUVEC [11]) |
| --- | --- | --- | --- | --- | --- | --- | --- | --- | --- | --- | --- | --- | --- |
| N=C(N)NCCC[C@H]1NC(=O)CC(=O)N[C@H](CC(=O)O)C(=O)N[C@@H](Cc2ccccc2)CNC1=O | inactive | – | – | – | – | – | – | – | – | – | – | – | – |
| NC(N)=NCCC[C@H]1NC(=O)CC(=O)N[C@H](CC(=O)O)C(=O)N[C@@H](Cc2ccccc2)CNC1=O | – | Non-toxic | Non-toxic | Non-toxic | Non-toxic | > 100 | > 100 | > 100 | – | – | – | – | – |
| N=C(N)NCCC[C@H]1NC(=O)CC(=O)N[C@@H](CC(=O)O)C(=O)N[C@H](Cc2ccccc2)CNC1=O | inactive | – | – | – | – | – | – | – | – | – | – | – | – |
| NC(N)=NCCC[C@H]1NC(=O)CC(=O)N[C@H](CC(=O)O)C(=O)N[C@H](Cc2ccccc2)CNC1=O | – | Non-toxic | Non-toxic | Non-toxic | Non-toxic | > 100 | > 100 | > 100 | – | – | – | – | – |
| N=C(N)NCCC[C@H]1NC(=O)CC(=O)N[C@H](CC(=O)O)C(=O)N[C@H](Cc2ccccc2)CNC1=O | inactive | – | – | – | – | – | – | – | – | – | – | – | – |
| NC(N)=NCCC[C@H]1NC(=O)CC(=O)N[C@@H](CC(=O)O)C(=O)N[C@H](Cc2ccccc2)CNC1=O | – | Non-toxic | Non-toxic | Non-toxic | Non-toxic | > 100 | > 100 | > 100 | – | – | – | – | – |
| N=C(N)NCCC[C@@H]1NC(=O)CC(=O)N[C@H](CC(=O)O)C(=O)N[C@@H](Cc2ccccc2)CNC1=O | inactive | Non-toxic | Non-toxic | Non-toxic | Non-toxic | > 100 | > 100 | > 100 | – | – | – | – | – |
| N=C(N)NCCC[C@@H]1NC(=O)CC(=O)N[C@@H](CC(=O)O)C(=O)N[C@@H](Cc2ccccc2)CNC1=O | – | Non-toxic | Non-toxic | Non-toxic | Non-toxic | 11 | 25.2 | 0.52 | Active | 6.8 | Active | inactive | inactive |
| CC(C)[C@@H]1NC(=O)[C@@H](Cc2ccccc2)NC(=O)[C@H](CC(=O)O)NC(=O)[C@H](C)NC(=O)[C@H](CCCN=C(N)N)NC1=O (cyclo(AD[dF]VR)) | – | – | – | – | – | > 100 | > 100 | > 100 | – | – | – | – | – |
| N=C(N)NCCC[C@@H]1NC(=O)CC(=O)N[C@H](CC(=O)O)C(=O)N[C@H](Cc2ccccc2)CNC1=O | inactive | Non-toxic | Non-toxic | Non-toxic | Non-toxic | 2.1 | 0.92 | 1.3 | – | – | – | – | – |
| N=C(N)NCCC[C@@H]1NC(=O)CC(=O)N[C@@H](CC(=O)O)C(=O)N[C@H](Cc2ccccc2)CNC1=O | – | – | – | – | – | – | – | – | Active | 5.1 | Active | inactive | inactive |
| NC(N)=NCCC[C@@H]1NC(=O)CC(=O)N[C@@H](CC(=O)O)C(=O)N[C@H](Cc2ccccc2)CNC1=O | – | Non-toxic | Non-toxic | Non-toxic | Non-toxic | 0.18 | 0.24 | 0.024 | – | – | – | – | – |
| N=C(N)NCCC[C@H]1NC(=O)CC(=O)N[C@@H](CC(=O)O)C(=O)N[C@@H](Cc2ccccc2)CNC1=O | inactive | Non-toxic | Non-toxic | Non-toxic | Non-toxic | 2.3 | 1.5 | 4.7 | – | – | – | – | – |
| CC(C)[C@@H]1NC(=O)[C@@H](Cc2ccccc2)NC(=O)[C@H](CC(=O)O)NC(=O)CNC(=O)[C@H](CCCN=C(N)N)NC1=O [CYCLORGDFV] | – | – | – | – | – | – | – | 34.7 | – | – | – | – | – |
